{"source": "PubChem BioAssay AID686992", "about": "(Broad Institute, 2013)", "note": "The whole screen tested about 260,000 compounds, of which about 960 (0.37%) were called active. The list comes from a sample in which actives are over-represented; it also holds similar structures and randomly drawn compounds. Unmarked numbers belong to inactive results.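 The calls were made as follows: active = mean E-selectin-positive cell signal at least 10% of the positive control, reached in at least 60% of replicates, without over 20% cell loss; inconclusive = no rule given, readout overlaps actives, possibly toxicity-flagged; inactive = the rest, including those meeting only one limit.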", "data": [{"molecular_target": "E-selectin (Homo sapiens) (UniProt P16581)", "sequence (P16581 whole entry, looked up)": "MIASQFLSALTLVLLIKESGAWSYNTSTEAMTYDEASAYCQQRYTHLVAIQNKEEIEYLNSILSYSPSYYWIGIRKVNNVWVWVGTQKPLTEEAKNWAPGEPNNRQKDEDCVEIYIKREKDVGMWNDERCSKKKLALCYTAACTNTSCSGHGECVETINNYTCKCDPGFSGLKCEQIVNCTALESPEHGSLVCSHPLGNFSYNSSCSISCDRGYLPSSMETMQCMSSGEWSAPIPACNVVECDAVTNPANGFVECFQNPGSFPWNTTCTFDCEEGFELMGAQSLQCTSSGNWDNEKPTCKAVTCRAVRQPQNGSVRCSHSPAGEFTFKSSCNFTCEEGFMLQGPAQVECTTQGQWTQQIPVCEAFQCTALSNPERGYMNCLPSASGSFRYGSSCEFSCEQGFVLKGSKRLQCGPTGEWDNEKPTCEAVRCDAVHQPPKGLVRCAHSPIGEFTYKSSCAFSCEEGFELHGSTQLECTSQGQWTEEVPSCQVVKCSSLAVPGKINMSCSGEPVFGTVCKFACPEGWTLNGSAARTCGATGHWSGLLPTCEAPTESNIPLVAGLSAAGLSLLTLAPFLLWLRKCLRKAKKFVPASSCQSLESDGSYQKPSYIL", "assay": "E-selectin induction in HUVECs, primary screen, imaging, HUVEC, immunofluorescence imaging, single point (AID 686992);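 also: signal is the percent of cells scored E-selectin positive by PE staining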", "conditions": "at 7.58 µM, stronger effect = higher value, normalized: neutral wells 0, TNF-alpha wells 100", "method_in_brief": "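material = human umbilical vein endothelial cells (HUVEC), E-selectin induction | quantity = 3,000 cells/well | medium = EGM-2 growth medium on 0.1% gelatin-coated wells | technique = immunofluorescence imaging | read-out basis = % PE-positive cells | control set = TNF-alpha positive control, DMSO neutral control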", "values": [{"smiles": "CSc1ncccc1C(=O)N1CCCC(Nc2ccc(F)c(F)c2)C1", "note": "(stereo unspecified)", "activation": "-0.156%"}, {"smiles": "COc1ccc(S(=O)(=O)N(C)C[C@@H]2Oc3ccc(NC(=O)Nc4c(C)noc4C)cc3C(=O)N([C@H](C)CO)C[C@@H]2C)cc1", "activation": "-0.053%"}, {"smiles": "C[C@H]1CN([C@@H](C)CO)C(=O)Cc2cc(NC(=O)Nc3ccc(F)cc3)ccc2O[C@H]1CN(C)C(=O)Nc1ccc(C(F)(F)F)cc1", "activation": "29.7% (active)"}, {"smiles": "COC(=O)C[C@@H]1CC[C@@H]2[C@H](COc3ccc(NC(=O)Nc4cccc(F)c4)cc3C(=O)N2C)O1", "activation": "59.2% (active)"}, {"smiles": "COc1ccc(NC(=O)Nc2ccc3c(c2)C(=O)N([C@@H](C)CO)C[C@H](C)[C@@H](CN(C)S(=O)(=O)c2ccc(Cl)cc2)O3)cc1", "activation": "8.29%"}, {"smiles": "CCC(=O)Nc1ccc2c(c1)C(=O)N(C)[C@@H]1CC[C@@H](CC(=O)NCCN3CCCCC3)O[C@@H]1CO2", "activation": "-0.0795%"}, {"smiles": "Cc1noc(C)c1NC(=O)Nc1ccc2c(c1)C(=O)N([C@@H](C)CO)C[C@H](C)[C@H](CN(C)S(=O)(=O)c1ccc(Cl)cc1)O2", "activation": "-0.247%"}, {"smiles": "Cc1coc2cc3oc(=O)c(CCC(=O)O)c(C)c3cc12", "activation": "0.29%"}, {"smiles": "CCOC(=O)C(=Cc1ccccc1)C(=O)c1ccccc1", "activation": "-0.023%"}, {"smiles": "COc1cccc2c1C(=O)c1c(O)c3c(c(O)c1C2=O)CC(O)(C(C)=NNC(=O)c1ccc(Cl)c(Cl)c1)CC3OC1CC(N)C(O)C(C)O1", "note": "(stereo unspecified)", "activation": "160% (active)"}, {"smiles": "CCCCCCNC(=O)O[C@H]1CN(C(=O)OC(C)C)N(C(=O)OC(C)C)[C@@H]2CN(S(=O)(=O)c3ccc(C)cc3)C[C@]12O", "activation": "0.079%"}, {"smiles": "C[C@H](CO)N1C[C@H](C)[C@@H](CN(C)Cc2ccc(C(F)(F)F)cc2)Oc2ccc(NC(=O)CCN3CCOCC3)cc2C1=O", "activation": "3.76%"}, {"smiles": "COc1ccc(S(=O)(=O)N(C)C[C@H]2Oc3ccc(NC(=O)Nc4c(C)noc4C)cc3C(=O)N([C@H](C)CO)C[C@H]2C)cc1", "activation": "45.3% (active)"}, {"smiles": "C[C@H](CO)N1C[C@H](C)[C@@H](CN(C)C(=O)Nc2cccc3ccccc23)Oc2c(NS(=O)(=O)c3ccccc3)cccc2C1=O", "activation": "-0.43%"}, {"smiles": "CCOCCCn1c(NN)nc2ccccc2c1=O", "activation": "-0.132%"}, {"smiles": "COC(=O)C1=CN(c2c(C)cc(C)cc2C)C(N)=C(C#N)C1c1cccc(F)c1", "note": "(stereo unspecified)", "activation": "-0.0735%"}, {"smiles": "C[C@H](CO)N1C[C@H](C)[C@@H](CN(C)S(=O)(=O)c2ccc([N+](=O)[O-])cc2)OCc2ccccc2-c2c(n(C)c3ccccc23)C1=O", "activation": "0.251%"}, {"smiles": "COC(=O)C[C@H]1CC[C@H]2[C@@H](COc3ccc(NC(=O)Nc4cccc(F)c4)cc3C(=O)N2C)O1", "activation": "-0.114%"}, {"smiles": "COCCCNC(=O)C[C@H]1C[C@@]2(C(=O)OC)C(=C[C@H](C(C)(C)C)O[C@@H]2C)N(Cc2ccc3c(c2)OCO3)C1=O", "activation": "-0.0885%"}, {"smiles": "COc1ccc2sc(-c3ccc(N(C)C)cc3)c(-c3ccc4cc[nH]c4c3)c2c1", "activation": "0.675%"}, {"smiles": "CCNC(=O)CC1C(=O)N(c2ccc(OC)cc2)C(=O)N1CCOC", "note": "(stereo unspecified)", "activation": "35.7% (active)"}, {"smiles": "COc1cccc(-c2ccc3c(c2)N(Cc2ccccc2OC)C(=O)C(C)S3)c1", "note": "(stereo unspecified)", "activation": "-0.102%"}, {"smiles": "O=S(=O)(NCC1CC1)c1ccc(F)c(Cl)c1", "activation": "-0.0605%"}, {"smiles": "COc1ccccc1CCn1cnc(-c2ccccc2)c1C(C)C", "activation": "-0.038%"}, {"smiles": "COc1cccc(-c2cc3nc(NCCOc4ccccc4Cl)n(C)c(=O)c3s2)c1", "activation": "-0.11%"}, {"smiles": "O=C(c1ccco1)N1CCN(C(=S)Nc2cc(F)cc(F)c2)CC1", "activation": "-1.13%"}, {"smiles": "CN1C(=O)C(Br)(Br)CC1c1cccnc1", "note": "(stereo unspecified)", "activation": "0.457%"}, {"smiles": "C[C@@H]1CCCCO[C@@H](CN(C)C(=O)CCCN(C)C)[C@H](C)CN([C@@H](C)CO)C(=O)c2cc(NC(=O)Nc3ccccc3)ccc2O1", "activation": "-0.0275%"}, {"smiles": "COc1ccc(-c2ccccc2[C@H]2[C@@H](C#N)N(C(=O)C3CCC3)[C@@H]2CO)cc1", "activation": "-0.0965%"}, {"smiles": "O=C(c1ccc(F)cc1)N1CC(=O)N2[C@@H](CO)[C@@H](c3ccc(C#Cc4ccc(F)cc4)cc3)[C@@H]2C1", "activation": "-0.811%"}, {"smiles": "C/C=C/c1cnc2c(c1)C(=O)N([C@@H](C)CO)C[C@H](C)[C@@H](CN(C)C(=O)C1CC1)O2", "activation": "0.382%"}, {"smiles": "C[C@H]1CN([C@@H](C)CO)C(=O)Cc2cc(NC(=O)Cc3cn(C)c4ccccc34)ccc2O[C@@H]1CN(C)Cc1ccccc1", "activation": "0.509%"}, {"smiles": "CC(=O)N1C[C@@H](CO)[C@@H](N(C)C(=O)C(C)(C)C)C[C@H]1c1ccccc1Br", "activation": "-0.326%"}, {"smiles": "O=C(NC(=S)Nc1ncccn1)c1ccccc1Br", "activation": "-0.09%"}, {"smiles": "CC1=C(C(=O)N2CCOCC2)CC(CC(=O)NCc2ccco2)C(=O)N1Cc1ccc(F)cc1", "note": "(stereo unspecified)", "activation": "8.96%"}, {"smiles": "O=C(NCCN1CCOCC1)c1ccc2c(c1)N(Cc1cccc(Cl)c1)C(=O)c1ccccc1S2(=O)=O", "activation": "0.148%"}, {"smiles": "CC[C@@H](C)[C@H](NC(=O)CCc1c(C)c2cc3c4c(oc3c(C)c2oc1=O)CCCC4)C(=O)O", "activation": "-0.004%"}, {"smiles": "C[C@@H]1CN([C@H](C)CO)C(=O)c2cc(Br)cnc2O[C@@H]1CN(C)C(=O)C1CC1", "activation": "118% (active)"}, {"smiles": "C[C@H](CO)N1C[C@H](C)[C@H](CN(C)S(=O)(=O)c2ccccc2)Oc2c(NC(=O)Nc3ccccc3)cccc2C1=O", "activation": "392% (active)"}, {"smiles": "COc1ccc(NC(=O)N(C)C[C@@H]2Oc3c(NS(=O)(=O)c4cn(C)cn4)cccc3C(=O)N([C@H](C)CO)C[C@@H]2C)cc1", "activation": "-11.1%"}, {"smiles": "COc1ccc2c3c([nH]c2c1)[C@@H](CO)N(C)CC31CCN(S(=O)(=O)c2ccc(C)cc2)CC1", "activation": "-0.271%"}, {"smiles": "COc1ccc(-c2nnc3n2CCCCC3)cc1", "activation": "31.2% (active)"}, {"smiles": "COc1ccccc1S(=O)(=O)N[C@@H]1CC[C@H](CCn2cc(C3CCCC3)nn2)O[C@H]1CO", "activation": "-0.101%"}, {"smiles": "O=C(NN=Cc1ccco1)C(=O)Nc1ccc(Cl)c([N+](=O)[O-])c1", "activation": "-0.0805%"}, {"smiles": "CC1=C(C(=O)N(C(C)C)C(C)C)CC(CC(=O)NCCCCc2ccccc2)C(=O)N1CCC1=CCCCC1", "note": "(stereo unspecified)", "activation": "1.3%"}, {"smiles": "COc1ccc(CN(C)C[C@H]2Oc3ccc(NC(=O)Cn4cnnn4)cc3CC(=O)N([C@@H](C)CO)C[C@@H]2C)cc1", "activation": "52.1% (active)"}, {"smiles": "COc1ccc(S(=O)(=O)N(C)C[C@H]2Oc3ccc(NC(=O)Nc4c(C)noc4C)cc3C(=O)N([C@@H](C)CO)C[C@@H]2C)cc1", "activation": "43.2% (active)"}, {"smiles": "COc1ccc(C2=NN(C(=O)c3ccccc3C(=O)O)C(c3ccccc3O)C2)cc1", "note": "(stereo unspecified)", "activation": "55.5% (active)"}, {"smiles": "CCCCCCN1C[C@H](O)[C@@H](n2cc(C3CC3)nn2)C[C@@H]1c1ccc(Cl)cc1", "activation": "-0.106%"}, {"smiles": "CCc1ccc(N2CC(C(=O)Nc3ccc(S(=O)(=O)Nc4nccs4)cc3)CC2=O)cc1", "note": "(stereo unspecified)", "activation": "0.004%"}, {"smiles": "COc1ccc(C2=NN(C(=O)c3cccnc3)C(c3ccccc3)C2)cc1", "note": "(stereo unspecified)", "activation": "-2.28%"}, {"smiles": "O=Cc1cn(Cc2ccccc2)nc1-c1cccnc1", "activation": "2.7%"}, {"smiles": "C[C@H](CO)N1C[C@H](C)[C@@H](CN(C)Cc2ccc(C(F)(F)F)cc2)Oc2ccc(NC(=O)CCC(F)(F)F)cc2C1=O", "activation": "63.1% (active)"}, {"smiles": "COC(=O)C1=C(C)N(Cc2ccc(C(F)(F)F)cc2)C(=NCc2ccc(C(F)(F)F)cc2)NC1c1cccc(Cl)c1", "note": "(stereo unspecified)", "activation": "-0.458%"}, {"smiles": "COC(=O)C[C@H]1CC[C@H]2[C@H](COc3ccc(NC(=O)C4CC4)cc3C(=O)N2C)O1", "activation": "-0.049%"}, {"smiles": "CN1C(=O)c2cc(NC(=O)C3CCC3)ccc2OC[C@@H]2O[C@@H](CC(=O)NCc3ccccc3F)CC[C@@H]21", "activation": "-0.028%"}, {"smiles": "C[C@H](CO)N1C[C@H](C)[C@@H](CN(C)C(=O)NC2CCCCC2)Oc2c(NC(=O)Nc3ccc(F)cc3)cccc2C1=O", "activation": "42.3% (active)"}, {"smiles": "CCOC(=O)C1CCN(C(=O)c2ccc3c(=O)n4nc(Nc5ccccc5CC)sc4nc3c2)CC1", "activation": "-0.0345%"}, {"smiles": "Cc1[nH]nc2c1C(c1ccc(Br)cc1)NC2=O", "note": "(stereo unspecified)", "activation": "-0.228%"}, {"smiles": "C[C@@H]1CN([C@H](C)CO)C(=O)c2c(c3ccccc3n2C)-c2ccccc2CO[C@@H]1CN(C)Cc1ccc(F)cc1", "activation": "-0.183%"}, {"smiles": "CCCN1C[C@@H](C)[C@@H](OC)CN(C)C(=O)c2cc(NC(=O)CC(F)(F)F)ccc2OC[C@H]1C", "activation": "0.11%"}, {"smiles": "Cn1cnc(S(=O)(=O)N2C[C@@H](O)COC[C@H]3O[C@@H](CC(=O)NCc4ccc(F)cc4)CC[C@@H]32)c1", "activation": "-0.0625%"}, {"smiles": "NC1=NC2(CCCCC2)N(c2ccc(F)cc2F)C(N)=N1", "activation": "522% (active)"}, {"smiles": "CCOC(=O)C1=C(C(=O)OCC)C2N(Cc3ccc(C#N)cc3)c3ccccc3[C@@]23C[C@@H](C(=O)OC)N(S(=O)(=O)c2ccc(F)cc2)C3=N1", "note": "(stereo partly specified)", "activation": "-0.148%"}, {"smiles": "Cc1ccc(C(=O)N2CCCc3ccccc32)c(Cl)c1", "activation": "-0.261%"}, {"smiles": "C[C@@H]1CN([C@H](C)CO)C(=O)c2c(c3ccccc3n2C)-c2ccccc2CO[C@@H]1CN(C)Cc1ccccc1C(F)(F)F", "activation": "30.5% (active)"}]}]}
